According to ChEMBL document CHEMBL4373657, “Derivatives of a new heterocyclic system - pyrano[3,4-c][1,2,4]triazolo[4,3-a]pyridines: synthesis, docking analysis and neurotropic activity” (Medchemcomm, 2019):
Activity calls are given as the source filed them. No cut-off for these calls is given here.

What was measured:
[1] = test system: Mus musculus; experiment: Anticonvulsant activity in mouse assessed as proportion of animals displaying reduction in PTZ-induced clonic seizures at 50 mg/kg, ip administered 45 mins before PTZ stimulation relative to control; format: functional; design: scale not given: the % may be the effect or the level left
How it was run: (§1)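 Outbred mice (18–22 g), 8 per dose. Compounds given i.p. at 10–100 mg kg–1 as a carboxymethylcellulose/Tween-80 suspension, 45 min before s.c. pentylenetetrazole 90 mg kg–1; controls received emulsifier. Endpoint was prevention of clonic seizures. ED50 was derived by Litchfield–Wilcoxon probit analysis.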

[2] = Neurotoxicity in ip dosed mouse assessed as myorelaxation measured for 2 mins by rotarod test; format: toxicity, organism-based; conditions: in vivo
How it was run: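 Mice were placed on a corrugated rubber-coated metal rod rotating at 5 rpm, and the number staying on for 2 min was counted. TD50 was derived by Litchfield–Wilcoxon probit analysis.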

[3] = Neurotoxicity in ip dosed mouse assessed as maximum tolerated dose by rotarod test; format: toxicity, organism-based; conditions: in vivo
How it was run: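 Mice given compounds i.p. at […] to 1800 mg/kg to establish the maximal tolerated dose.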

[4] = test system: Mus musculus; experiment: Anticonvulsant activity in mouse assessed as MES-induced […] seizures at 10 to 100 mg/kg, ip administered 45 mins before electrical stimulation; format: functional, organism-based
[5] = test system: Mus musculus; experiment: Anticonvulsant activity in mouse assessed as MES-induced tonic seizures at 10 to 100 mg/kg, ip administered 45 mins before electrical stimulation; format: functional, organism-based
How it was run: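 Mice, 8 per dose. Compounds given i.p. at 10, 25, 50, 75 or 100 mg kg–1 in carboxymethylcellulose/Tween-80 suspension, 45 min before maximal electroshock (50 mA, 0.2 s, 50 imp s–1); controls received emulsifier. Endpoint was prevention of the tonic-extensor phase.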

[6] = Neurotoxicity in mouse assessed as motor coordination at 50 to 100 mg/kg, ip by rotarod test; format: toxicity, organism-based; conditions: in vivo
How it was run: (§2)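 Mice dosed i.p. at 50–100 mg kg–1; reference drugs given at effective anticonvulsant doses. Mice were placed on a corrugated rubber-coated metal rod rotating at 5 rpm, and the number staying on for 2 min was counted. TD50 was derived by Litchfield–Wilcoxon probit analysis.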

[7] = Neurotoxicity in mouse assessed as myorelaxation at 50 to 100 mg/kg, ip measured for 2 mins by rotarod test; format: toxicity, organism-based; conditions: in vivo; how it was run: as §2
[8] = test system: Mus musculus; experiment: Anticonvulsant activity in ip dosed mouse assessed as reduction in PTZ-induced clonic seizures administered 45 mins before PTZ stimulation; format: functional; how it was run: as §1
[9] = test system: Mus musculus; experiment: Anticonvulsant activity in mouse assessed as reduction in PTZ-induced clonic seizures at 25 mg/kg, ip administered 45 mins before PTZ stimulation; format: functional, organism-based; how it was run: as §1
[10] = Protection index, ratio of TD50 for neurotoxicity in ip dosed mouse to ED50 for anticonvulsant activity in ip dosed mouse; format: toxicity, organism-based; conditions: in vivo, read-out: Ratio TD50/ED50
[11] = test system: Rattus norvegicus; experiment: Antianxiety activity in Wistar rat assessed as horizontal movement of animals at 50 mg/kg, ip measured for 5 mins by open field test; format: functional, organism-based
How it was run: (§3)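 Male Wistar rats (120–140 g), n = 8 per compound, control and reference. Single i.p. dose of 50 mg kg–1 as a suspension in methylcarboxycellulose with Tween-80; controls received emulsifier. Daytime, natural light. Over 5 min, horizontal movements, rearings (vertical movements) and cell sniffings were counted.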

[12] = test system: Rattus norvegicus; experiment: Antianxiety activity in Wistar rat assessed as vertical movement of animals at 50 mg/kg, ip measured for 5 mins by open field test; format: functional, organism-based; how it was run: as §3
[13] = test system: Mus musculus; experiment: Antianxiety activity in mouse assessed as time spent in closed arms at 50 mg/kg, ip measured for 5 mins by elevated plus maze test (reference value: 278.2 secs); format: functional
[14] = test system: Rattus norvegicus; experiment: Antianxiety activity in Wistar rat assessed as increase in number of sniffing cell examinations at 50 mg/kg, ip measured for 5 mins by open field test; format: functional, organism-based; how it was run: as §3
[15] = test system: Mus musculus; experiment: Antianxiety activity in mouse assessed as decrease in number of entries into closed arms at 50 mg/kg, ip measured for 5 mins by elevated plus maze test; format: functional, organism-based
[16] = test system: Mus musculus; experiment: Sedative activity in mouse assessed as time spent in center at 50 mg/kg, ip measured for 5 mins by elevated plus maze test (reference value: 21.8 secs); format: functional
[17] = test system: Mus musculus; experiment: Antianxiety activity in mouse assessed as increase in time spent in open arms at 50 mg/kg, ip measured for 5 mins by elevated plus maze test; format: functional
[18] = test system: Mus musculus; experiment: Antidepressant activity in mouse assessed as latent period of first immobilization at 50 mg/kg, ip measured for 6 mins by forced swimming test (reference value: 92 secs); format: functional
How it was run: (§4)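 Each mouse swam in a glass container (22 cm high, 14 cm diameter) one-third filled with water, under natural light. Over 6 min, latency to first immobilization, total immobilization time and total active swimming time were recorded.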

[19] = test system: Mus musculus; experiment: Antidepressant activity in mouse assessed as total time of immobilization at 50 mg/kg, ip measured for 6 mins by forced swimming test (reference value: 81 secs); format: functional; how it was run: as §4
[20] = test system: Mus musculus; experiment: Antidepressant activity in mouse assessed as total time of active swimming at 50 mg/kg, ip measured for 6 mins by forced swimming test (reference value: 282 secs); format: functional; how it was run: as §4

SMILES | Activity [1] [%] | TD50 at 2 min [2] [mg/kg] | MTD [3] [mg/kg] | Activity [4] | Activity [5] | Activity [6] | Activity [7] | ED50 [8] [mg/kg] | anticonvulsant activity (active/inactive) [9] | selectivity ratio [10] | Activity [11] | Activity [12] | Time [13] [s] | Activity [14] | inhibition [15] | Time [16] [s] | Time [17] [s] | Time [18] [s] | Time [19] [s] | Time [20] [s]
Cc1ccc(Nc2c(C#N)c3c(c4nnc(SCC(=O)c5ccc([N+](=O)[O-])cc5)n24)COC(C)(C)C3)cc1 | 40 | > 500 | 1250 | inactive | inactive | Non-Toxic | Non-Toxic | – | – | – | – | – | – | – | – | – | – | – | – | –
CC1(C)Cc2c(C#N)c(Nc3ccccc3)n3c(SCC(=O)c4cccc([N+](=O)[O-])c4)nnc3c2CO1 | 60 | 490 | 1000 | inactive | inactive | Non-Toxic | Non-Toxic | 36 | Active | 13.6 | inactive | inactive | 241 | Active | Active | 51 | 8 | 147 | 84 | 276
CC1(C)Cc2c(C#N)c(Nc3ccccc3)n3c(SCCCc4ccccc4)nnc3c2CO1 | 60 | 560 | 1250 | inactive | inactive | Non-Toxic | Non-Toxic | 23 | Active | 24 | inactive | inactive | 223 | Active | Active | 67 | 10 | 139 | 115 | 245
Cc1ccc(Nc2c(C#N)c3c(c4nnc(SCc5ccccc5Cl)n24)COC(C)(C)C3)cc1 | 40 | > 500 | 1350 | inactive | inactive | Non-Toxic | Non-Toxic | – | – | – | – | – | – | – | – | – | – | – | – | –
CC1(C)Cc2c(C#N)c(Nc3ccccc3)n3c(SCC(=O)c4ccc(Cl)cc4)nnc3c2CO1 | 20 | > 500 | 1150 | inactive | inactive | Non-Toxic | Non-Toxic | – | – | – | – | – | – | – | – | – | – | – | – | –
COc1ccc(NC(=O)CSc2nnc3c4c(c(C#N)c(Nc5ccc(C)cc5)n23)CC(C)(C)OC4)cc1 | 40 | > 500 | 1250 | inactive | inactive | Non-Toxic | Non-Toxic | – | – | – | – | – | – | – | – | – | – | – | – | –
COc1cccc(NC(=O)CSc2nnc3c4c(c(C#N)c(Nc5ccc(C)cc5)n23)CC(C)(C)OC4)c1 | 40 | > 500 | 1100 | inactive | inactive | Non-Toxic | Non-Toxic | – | – | – | – | – | – | – | – | – | – | – | – | –
CC1(C)Cc2c(C#N)c(Nc3ccccc3)n3c(SCC(=O)N(c4ccccc4)c4ccccc4)nnc3c2CO1 | 80 | 580 | 1250 | inactive | inactive | Non-Toxic | Non-Toxic | 21 | Active | 27.6 | inactive | inactive | 133 | Active | – | 79 | 88 | 162 | 43 | 317
CCCCN(CCCC)C(=O)CSc1nnc2c3c(c(C#N)c(Nc4ccccc4)n12)CC(C)(C)OC3 | 20 | > 500 | 1000 | inactive | inactive | Non-Toxic | Non-Toxic | – | – | – | – | – | – | – | – | – | – | – | – | –
CC1(C)Cc2c(C#N)c(Nc3ccccc3)n3c(SCC(=O)c4ccc([N+](=O)[O-])cc4)nnc3c2CO1 | 40 | > 520 | 1250 | inactive | inactive | Non-Toxic | Non-Toxic | – | – | – | – | – | – | – | – | – | – | – | – | –
COc1ccc(CSc2nnc3c4c(c(C#N)c(Nc5ccc(C)cc5)n23)CC(C)(C)OC4)cc1 | 60 | 600 | 1500 | inactive | inactive | Non-Toxic | Non-Toxic | 44 | Active | 13.6 | inactive | inactive | 200.6 | Active | – | 88 | 11.4 | 158 | 71 | 289
CCOC(=O)C(Sc1nnc2c3c(c(C#N)c(Nc4ccccc4)n12)CC(C)(C)OC3)c1ccccc1 (configuration not stated) | 60 | 520 | 1200 | inactive | inactive | Non-Toxic | Non-Toxic | 44 | Active | 11.8 | inactive | inactive | 199 | Active | – | 95 | 6 | 156 | 76 | 284
Cc1cccc(NC(=O)CSc2nnc3c4c(c(C#N)c(Nc5ccccc5)n23)CC(C)(C)OC4)c1 | 20 | > 500 | 1300 | inactive | inactive | Non-Toxic | Non-Toxic | – | – | – | – | – | – | – | – | – | – | – | – | –
Cc1ccc(Nc2c(C#N)c3c(c4nnc(SCc5ccc([N+](=O)[O-])cc5)n24)COC(C)(C)C3)cc1 | 40 | > 500 | 1200 | inactive | inactive | Non-Toxic | Non-Toxic | – | – | – | – | – | – | – | – | – | – | – | – | –
CC1(C)Cc2c(C#N)c(Nc3ccccc3)n3c(SCC(=O)Nc4ccc(Cl)c(Cl)c4)nnc3c2CO1 | 20 | > 500 | 1150 | inactive | inactive | Non-Toxic | Non-Toxic | – | – | – | – | – | – | – | – | – | – | – | – | –
